Measured values taken from ChEMBL document CHEMBL1129428 (J Med Chem, 1996).

Key:
Rattus norvegicus [1] = experiment: Compound was tested for anticonvulsant activity after Oral Administration into Rats by using MES screen test after 2h,dose 12.5 mg/kg; number of rats out of four which were protected; type: functional
Method in brief: (§1)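 Rats received the compound orally. […] Rats were tested in the MES screen at 0.25, 0.5, 1, 2 and 4 h. Each value is the number of rats protected out of 4. The test followed NINDS procedures.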

Mus musculus [2] = experiment: Anticonvulsant activity after intraperitoneal injection into mice by using scPTZ screen test after 4 hr; type: functional
Rattus norvegicus [3] = experiment: Compound was tested for anticonvulsant activity after Oral Administration into Rats by using MES screen test after 4h,dose 12.5 mg/kg; number of rats out of four which were protected; type: functional; method in brief: as §1
Rattus norvegicus [4] = experiment: Compound was tested for anticonvulsant activity after Oral Administration into rat by using MES screen test after 4 hr; type: functional
Method in brief: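 Rats dosed orally, typically at 50 mg/kg first, then mostly 12.5 mg/kg (some compounds at 30 mg/kg), and tested by maximal electroshock. Four rats per compound, scored at 0.25, 0.5, 1, 2 and 4 h as the number of rats protected out of 4.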

Rattus norvegicus [5] = experiment: Compound was tested for anticonvulsant activity after Oral Administration into Rats by using MES screen test after 0.25h,dose 12.5 mg/kg; No activity was demonstarted; type: functional, organism-based; parameters: dose 12.5 mg/kg; method in brief: as §1
Mus musculus [6] = experiment: Anticonvulsant activity after intraperitoneal injection into mice by using MES screen test after 0.5 hr; type: functional
[7] = Compound was tested for toxicity after oral administration in rat by using neurotoxicity screen test after 2 hr; type: organism-based; details: in vivo
Method in brief: (§2)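 Rat neurotoxicity after oral dosing, observed at 0.25, 0.5, 1, 2, 4, 6, 8 and 24 h (8 h omitted for one compound).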

Mus musculus [8] = experiment: Anticonvulsant activity after intraperitoneal injection into mice by using scPTZ screen after 0.5 hr; type: functional
[9] = Compound was tested for […] after intraperitoneal injection into mice by using neurotoxicity screen test after 2 hr; type: organism-based; details: mouse, in vivo, ip
Method in brief: (§3)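 Quantitative intraperitoneal mouse testing in the MES, scPTZ or rotorod neurotoxicity screens at the peak time given for each compound (0.25–2 h). ED50 or TD50 reported in mg/kg with 95% CI and slope (SE).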

Mus musculus [10] = experiment: Anticonvulsant activity after intraperitoneal injection into mice measured in a maximal electroshock scree (MES) screen; type: functional
Rattus norvegicus [11] = experiment: Anticonvulsant activity after oral administration into rats; type: functional; parameters: concentration or dose not given beside the values
Mus musculus [12] = experiment: Toxicity after intraperitoneal injection into mice by using toxicity screen test after 0.5 hr; type: organism-based; details: in vivo, ip
Method in brief: (§4)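 Mice injected intraperitoneally at 30, 100 and 300 mg/kg and examined 0.5 and 4 h afterwards. Each entry is the minimum dose giving activity (MES protection, scPTZ protection, or rotorod failure for neurotoxicity) in half or more of the mice. Activity is called absent if nothing occurs at 300 mg/kg.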

Mus musculus [13] = experiment: Compound was tested for toxicity after intraperitoneal injection into mice by using toxicity screen test after 4 hr; type: organism-based; details: in vivo, ip; method in brief: as §4
Mus musculus [14] = experiment: Compound was tested for anticonvulsant activity after intraperitoneal injection into mice by using MES screen test after 2 hr; type: functional; details: ip; method in brief: as §3
Rattus norvegicus [15] = experiment: Compound was tested for anticonvulsant activity after Oral Administration into Rats by using MES screen test after 1h,dose 30 mg/kg; number of rats out of four which were protected; type: functional; method in brief: as §1
[16] = Compound was tested for toxicity after oral administration in rat by using neurotoxicity screen test after 4 hr; type: organism-based; details: in vivo; method in brief: as §2
Mus musculus [17] = experiment: Compound was tested for anticonvulsant activity after intraperitoneal injection into mice by using scPTZ screen test after 2 hr; type: functional; details: ip; method in brief: as §3
Rattus norvegicus [18] = experiment: Compound was tested for anticonvulsant activity after Oral Administration into Rats by using MES screen test after 4h,dose 30 mg/kg; number of rats out of four which were protected; type: functional; method in brief: as §1
[19] = Compound was tested for toxicity after intraperitoneal injection into mice by using neurotoxicity screen test after 2 hr; type: organism-based; details: mouse, in vivo, ip; method in brief: as §3
[20] = Protection index = TD50/ED50 (MES); details: mouse, in vivo; read-out: PI
Rattus norvegicus [21] = experiment: Compound was tested for anticonvulsant activity after Oral Administration into Rats by using MES screen test after 2h,dose 30 mg/kg; number of rats out of four which were protected; type: functional; method in brief: as §1
Rattus norvegicus [22] = experiment: Compound was tested for anticonvulsant activity after Oral Administration into Rats by using MES screen test after 0.25h,dose 30 mg/kg; number of rats out of four which were protected; type: functional; method in brief: as §1
Rattus norvegicus [23] = experiment: Compound was tested for anticonvulsant activity after Oral Administration into Rats by using MES screen test after 0.5h,dose 30 mg/kg; number of rats out of four which were protected; type: functional; method in brief: as §1
[24] = Protection index = TD50/ED50; type: ADME; details: read-out: PI
Rattus norvegicus [25] = experiment: Compound was tested for anticonvulsant activity after Oral Administration into Rats by using MES screen test after 0.25h,dose 12.50 mg/kg; number of rats out of four which were protected; type: functional; details: dose 12.5 mg/kg; method in brief: as §1
[26] = Compound was tested for toxicity after intraperitoneal injection into mice by using neurotoxicity screen test after 1 hr; type: organism-based; details: mouse, in vivo, ip; method in brief: as §3
Rattus norvegicus [27] = experiment: Compound was tested for anticonvulsant activity after Oral Administration into Rats by using MES screen test after 1h,dose 12.50 mg/kg; number of rats out of four which were protected; type: functional; details: dose 12.5 mg/kg; method in brief: as §1
Rattus norvegicus [28] = experiment: Compound was tested for anticonvulsant activity after Oral Administration into Rats by using MES screen test after 4h,dose 12.50 mg/kg; number of rats out of four which were protected; type: functional; details: dose 12.5 mg/kg; method in brief: as §1
Rattus norvegicus [29] = experiment: Compound was tested for anticonvulsant activity after Oral Administration into Rats by using MES screen test after 0.5h,dose 12.50 mg/kg; number of rats out of four which were protected; type: functional; details: dose 12.5 mg/kg; method in brief: as §1
Mus musculus [30] = experiment: Compound was tested for anticonvulsant activity after intraperitoneal injection into mice by using scPTZ screen test after 0.25 hr; type: functional; details: ip; method in brief: as §3
Mus musculus [31] = experiment: Compound was tested for anticonvulsant activity after intraperitoneal injection into mice by using MES screen test after 0.5 hr; type: functional; details: ip; method in brief: as §4
Rattus norvegicus [32] = experiment: Compound was tested for anticonvulsant activity after Oral Administration into Rats by using MES screen test after 2h,dose 12.50 mg/kg; number of rats out of four which were protected; type: functional; details: dose 12.5 mg/kg; method in brief: as §1
[33] = Compound was tested for toxicity after oral administration in rat by using neurotoxicity screen test after 0.25-24 hr; type: organism-based; details: in vivo; method in brief: as §2
[34] = Partition coefficient (logP); type: physicochemical; details: octanol/water
Method in brief: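 Partition between 1-octanol and buffer at pH 7.4, with solutions prepared in 1-octanol before buffer is added. Quantified by UV, using λmax and ε values measured in 1-octanol.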

Rattus norvegicus [35] = experiment: Compound was tested for anticonvulsant activity after Oral Administration into Rats by using MES screen test after 4h,dose 50 mg/kg; number of rats out of four which were protected; type: functional; method in brief: as §1
Rattus norvegicus [36] = experiment: Compound was tested for anticonvulsant activity after Oral Administration into Rats by using MES screen test after 0.5h,dose 50 mg/kg; number of rats out of four which were protected; type: functional; method in brief: as §1
Rattus norvegicus [37] = experiment: Compound was tested for anticonvulsant activity after Oral Administration into Rats by using MES screen test after 1h,dose 50 mg/kg; number of rats out of four which were protected; type: functional; method in brief: as §1
Mus musculus [38] = experiment: Compound was tested for anticonvulsant activity after intraperitoneal injection into mice by using scPTZ screen test after 0.5 hr; type: functional; details: ip; method in brief: as §4
Rattus norvegicus [39] = experiment: Compound was tested for anticonvulsant activity after Oral Administration into Rats by using MES screen test after 2h,dose 50 mg/kg; number of rats out of four which were protected; type: functional; method in brief: as §1
Rattus norvegicus [40] = experiment: Compound was tested for anticonvulsant activity after Oral Administration into Rats by using MES screen test after 0.25h,dose 50 mg/kg; number of rats out of four which were protected; type: functional; method in brief: as §1
Mus musculus [41] = experiment: Compound was tested for anticonvulsant activity after intraperitoneal injection into mice by using MES screen test after 1 hr; type: functional; details: ip; method in brief: as §3
Rattus norvegicus [42] = experiment: Compound was tested for anticonvulsant activity after Oral Administration into Rats by using MES screen test after 0.5h,dose 30 mg/kg; No activity was demonstarted; type: functional, organism-based; parameters: dose 30 mg/kg; method in brief: as §1
Rattus norvegicus [43] = experiment: Compound was tested for anticonvulsant activity after Oral Administration into Rats by using MES screen test after 2h,dose 30 mg/kg; No activity was demonstarted; type: functional, organism-based; parameters: dose 30 mg/kg; method in brief: as §1
Rattus norvegicus [44] = experiment: Compound was tested for anticonvulsant activity after Oral Administration into Rats by using MES screen test after 1h,dose 30 mg/kg; No activity was demonstarted; type: functional, organism-based; parameters: dose 30 mg/kg; method in brief: as §1

SMILES	Dose (Mus musculus [2])	ED50 (Rattus norvegicus [4])	Dose (Mus musculus [6])	Dose (Mus musculus [8])	TD50 at 2 h [9]	Dose (Mus musculus [10])	Dose (Mus musculus [12])	Dose (Mus musculus [13])	Activity (Rattus norvegicus [18])	Activity (Rattus norvegicus [22])	selectivity ratio [24]	also measured
NC(=O)N/N=C/c1ccc(Oc2c(F)cccc2F)cc1	300 mg/kg	5.53 mg/kg	30 mg/kg	300 mg/kg	125 mg/kg	30 mg/kg	300 mg/kg	300 mg/kg	–	–	–	Activity (Rattus norvegicus [1]): 4; Activity (Rattus norvegicus [3]): 4; Activity (Rattus norvegicus [5]): No activity; TD50 at 2 h [7]: > 500 mg/kg; Activity (Rattus norvegicus [11]): 2
C/C(=N/NC(N)=O)c1ccc(Oc2ccc(Cl)cc2)cc1	30 mg/kg	2.92 mg/kg	30 mg/kg	–	–	30 mg/kg	300 mg/kg	100 mg/kg	4	3	2.23	ED50 (Mus musculus [14]): 9.14 mg/kg; Activity (Rattus norvegicus [15]): 4; TD50 at 4 h [16]: < 500 mg/kg; ED50 (Mus musculus [17]): 34.4 mg/kg; TD50 at 2 h [19]: 76.5 mg/kg; selectivity ratio [20]: 8.37; Activity (Rattus norvegicus [21]): 4; Activity (Rattus norvegicus [23]): 4
Cc1ccc(Oc2ccc(/C=N/NC(N)=O)cc2)c(C)c1	30 mg/kg	–	30 mg/kg	30 mg/kg	–	30 mg/kg	300 mg/kg	100 mg/kg	–	–	–	Activity (Rattus norvegicus [25]): 1; TD50 at 1 h [26]: 37 mg/kg; Activity (Rattus norvegicus [27]): 4; Activity (Rattus norvegicus [28]): 4; Activity (Rattus norvegicus [29]): 4; ED50 (Mus musculus [30]): 33.6 mg/kg; ED50 (Mus musculus [31]): 4.6 mg/kg; Activity (Rattus norvegicus [32]): 4
NC(=O)N/N=C/c1ccc(Oc2ccc(F)c(F)c2)cc1	300 mg/kg	2.37 mg/kg	100 mg/kg	30 mg/kg	94.8 mg/kg	30 mg/kg	–	–	–	–	1.3	TD50 [33]: > 500 mg/kg; logP [34]: 2.76; Activity (Rattus norvegicus [35]): 4; Activity (Rattus norvegicus [36]): 4; Activity (Rattus norvegicus [37]): 4; ED50 (Mus musculus [38]): 72.8 mg/kg; Activity (Rattus norvegicus [39]): 4; Activity (Rattus norvegicus [40]): 2; ED50 (Mus musculus [41]): 14.5 mg/kg
O=CN/N=C/c1ccc(Sc2ccc(F)cc2)cc1	300 mg/kg	–	100 mg/kg	–	–	100 mg/kg	–	300 mg/kg	1	1	–	Activity (Rattus norvegicus [42]): No activity; Activity (Rattus norvegicus [43]): No activity; Activity (Rattus norvegicus [44]): No activity
